Source: ChEMBL document CHEMBL3808291, “Bifunctional Peptide-Based Opioid Agonist-Nociceptin Antagonist Ligands for Dual Treatment of Acute and Neuropathic Pain” (J Med Chem, 2016)
Activity calls are given as the source filed them. Numbered stars: 1 amine (or outer) side, 2 acyl side, 3 side chain; on linkers, the order of the positions; unused ones are H or OH. Square brackets hold non-standard residues; d marks the D form. Peptide text beside a SMILES is read from it. X1 = O=C1[C@@H](N[*:1])Cc2ccccc2CN1CCC(=O)[*:2]; Phe(4-F) = N[C@@H](Cc1ccc(F)cc1)C(=O)O; Dmt = Cc1cc(O)cc(C)c1C[C@H](N)C(=O)O

How the values were obtained:
[1] = system: Mus musculus; assay: Antinociceptive activity in C57BL6 mouse model of acute pain assessed as increase in withdrawal latency from radiant heat source at 390 nmol/kg, iv measured after 15 to 30 mins by tail flick assay; assay type: functional, organism-based
Method in brief: (§1)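 Male C57BL6 mice (20–25 g); compound or saline given iv into tail vein (po also tested). Radiant heat on ventral tail, latency to withdrawal/shaking recorded at baseline and 5, 15, 30, 60, 120 min (later points also reported); normalized as %MPE; 8–10 mice per group.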

[2] = system: Mus musculus; assay: Antihyperalgesic activity in albino Swiss CD1 IGS mouse model of chronic constriction injury-induced neuropathic pain assessed as increase in paw withdrawal latency at >10 ug, it administered on day 7 to 16 after CCI surgery measured 30 mins post dose by cold plate test relative to control; assay type: functional
[3] = system: Mus musculus; assay: (§2) Antiallodynic activity in albino Swiss CD1 IGS mouse model of chronic constriction injury-induced neuropathic pain assessed as increase in mechanical threshold for paw withdrawal at 10 ug, it administered on day 7 to 16 after CCI surgery measured 30 mins post dose by Von Frey test relative to control; assay type: functional
[4] = system: Mus musculus; assay: Antihyperalgesic activity in albino Swiss CD1 IGS mouse model of chronic constriction injury-induced neuropathic pain assessed as increase in paw withdrawal latency at 10 ug, it administered on day 7 to 16 after CCI surgery measured 30 mins post dose by cold plate test relative to control; assay type: functional
[5] = system: Mus musculus; assay: Antinociceptive activity in C57BL6 mouse model of acute pain assessed as increase in withdrawal latency from radiant heat source at 10 ug, iv measured after 5 to 120 mins by tail flick assay relative to control; assay type: functional
[6] = system: Mus musculus; assay: Antiallodynic activity in intrathecally dosed albino Swiss CD1 IGS mouse model of chronic constriction injury-induced neuropathic pain assessed as increase in mechanical threshold for paw withdrawal administered on day 7 to 16 after CCI surgery measured 30 mins post dose by Von Frey test; assay type: functional
Method in brief: (§3)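 Male Albino Swiss CD-1 mice (30–35 g), sciatic chronic constriction injury under chloral hydrate; tested days 7–16 post-surgery. Compound in water for injection, 5 µL intrathecal by lumbar puncture L5–L6 in awake mice.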

[7] = system: Mus musculus; assay: Antihyperalgesic activity in intrathecally dosed albino Swiss CD1 IGS mouse model of chronic constriction injury-induced neuropathic pain assessed as increase in paw withdrawal latency administered on day 7 to 16 after CCI surgery measured 30 mins post dose by cold plate test; assay type: functional; method in brief: as §3
[8] = system: Mus musculus; assay: Antinociceptive activity in iv dosed C57BL6 mouse model of acute pain assessed as increase in withdrawal latency from radiant heat source measured after 5 to 120 mins by tail flick assay; assay type: functional, organism-based
Method in brief: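 Male C57BL6 mice (20–25 g), restrained; compound or saline control injected intravenously into tail vein. Radiant heat light beam applied to ventral tail; latency to withdrawal or tail shake recorded at baseline and 5, 15, 30, 60, 120 min post-injection. Latencies normalized as %MPE (mean ± SEM); groups of 8–10 mice.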

[9] = system: Mus musculus; assay: Antinociceptive activity in C57BL6 mouse model of acute pain assessed as increase in withdrawal latency from radiant heat source at 390 nmol/kg, iv measured after 60 mins by tail flick assay; assay type: functional, organism-based; method in brief: as §1
[10] = system: Mus musculus; assay: Antinociceptive activity in C57BL6 mouse model of acute pain assessed as increase in withdrawal latency from radiant heat source at >10 ug, iv measured after 5 to 120 mins by tail flick assay relative to control; assay type: functional
[11] = system: Mus musculus; assay: as §2, with “>10” for “10”; assay type: functional
[12] = system: Mus musculus; assay: Antihyperalgesic activity in albino Swiss CD1 IGS mouse model of streptozocin-induced type1 diabetic neuropathic pain assessed as increase in paw withdrawal latency at 0.005 nmol, it administered on day 10 after STZ injection measured at 180 mins post dose by […]; assay type: functional, organism-based
Method in brief: (§4)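 Male CD-1 mice (30–35 g). CCI: sciatic constriction injury, tested on days 7–16 after surgery. STZ diabetes: single ip streptozocin 200 mg/kg; mice with glucose >300 mg/dL included, tested on day 10. Drug in water for injection, given it (5 µL, L5–L6 lumbar puncture) to conscious mice. von Frey (cutoff 6 g) or cold plate (2 °C, 30 s cutoff, paw lift) at 30, 90, 180 min; 6–8 mice/group.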

[13] = system: Mus musculus; assay: Neurotoxicity in intrathecally dosed albino Swiss CD1 IGS mouse assessed as motor impairment measured after 15 to 120 mins post dose by rotarod test; assay type: toxicity, organism-based; details: in vivo, icv_or_intrathecal
Method in brief: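 Intrathecal dosing (water for injection, 5 µL) to male CD-1 mice. After three training sessions, mice placed on accelerating rod (2 to 40 rpm over 300 s cutoff); tested 15 and 120 min after injection.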

[14] = system: Mus musculus; assay: Antiallodynic activity in albino Swiss CD1 IGS mouse model of streptozocin-induced type1 diabetic neuropathic pain assessed as increase in mechanical threshold for paw withdrawal at 0.005 nmol, it administered on day 10 after STZ injection measured at 180 mins post dose by Von Frey test; assay type: functional, organism-based; method in brief: as §4
[15] = target: T1, Nociceptin receptor (Homo sapiens, UniProt P41146); assay: Displacement of [3H]OFQ/nociceptin from human nociceptin receptor expressed in HEK293 cell membrane incubated for 1 hr by TopCount scintillation counting method; assay type: cell membranes
[16] = system: Mus musculus; assay: Antiallodynic activity in albino Swiss CD1 IGS mouse model of streptozocin-induced type1 diabetic neuropathic pain assessed as increase in mechanical threshold for paw withdrawal at 0.005 nmol, it administered on day 10 after STZ injection measured at 30 mins post dose by Von Frey test; assay type: functional, organism-based; method in brief: as §4
[17] = system: Mus musculus; assay: Antihyperalgesic activity in albino Swiss CD1 IGS mouse model of streptozocin-induced type1 diabetic neuropathic pain assessed as increase in paw withdrawal latency at 0.007 nmol, it administered on day 10 after STZ injection measured at 180 mins post dose by […]; assay type: functional, organism-based
Method in brief: (§5)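 Male Albino Swiss CD-1 mice made diabetic by single ip streptozocin 200 mg/kg; glucose >300 mg/dL required; tested day 10. Compound in water for injection, 5 µL intrathecal at L5–L6; von Frey or cold plate (2 °C, 30 s cutoff) at 30, 90, 180 min; 6–8 mice per group.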

[18] = target: T1, Nociceptin receptor; assay: Agonist activity at human nociceptin receptor expressed in HEK293 cells assessed as inhibition of forskolin-stimulated cAMP production up to 10 uM preincubated for 15 mins followed by forskolin addition measured for 90 mins by luciferase reporter gene assay; assay type: functional, cell-based
Method in brief: (§6)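 HEK293 cells stably expressing human NOP and GloSensor, in Hepes buffer pH 7.4 with 1 mM d-luciferin, pre-equilibrated 2 h at 25 °C. Compound at various concentrations added 15 min before forskolin (0.5 µM final); luminescence read kinetically for 90 min at 25 °C with 0.5 mM IBMX. At least two experiments in duplicate.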

[19] = system: Mus musculus; assay: Antiallodynic activity in albino Swiss CD1 IGS mouse model of streptozocin-induced type1 diabetic neuropathic pain assessed as increase in mechanical threshold for paw withdrawal at 0.007 nmol, it administered on day 10 after STZ injection measured at 30 mins post dose by Von Frey test; assay type: functional, organism-based; method in brief: as §5
[20] = target: T1, Nociceptin receptor; assay: Antagonist activity at human nociceptin receptor expressed in HEK293 cells assessed as inhibition of OFQ/nociceptin-induced suppression of cAMP accumulation up to 20 uM preincubated for 15 mins followed by OFQ/nociceptin addition by luciferase reporter gene assay; assay type: functional, cell-based
[21] = system: Mus musculus; assay: Antiallodynic activity in albino Swiss CD1 IGS mouse model of streptozocin-induced type1 diabetic neuropathic pain assessed as increase in mechanical threshold for paw withdrawal at 0.007 nmol, it administered on day 10 after STZ injection measured at 180 mins post dose by Von Frey test; assay type: functional, organism-based; method in brief: as §5
[22] = organism: Mus musculus; assay: Neurotoxicity in albino Swiss CD1 IGS mouse assessed as motor impairment at 0.5 nmol, it measured after 15 to 120 mins post dose by rotarod test; assay type: toxicity, organism-based; details: in vivo, icv_or_intrathecal
Method in brief: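 CD-1 mice given intrathecal compound (5 µL, L5–L6), tested at 15 and 120 min on accelerating rotarod, 2 to 40 rpm over 300 s cutoff, after three training sessions.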

[23] = target: T1, Nociceptin receptor; assay: Agonist activity at human nociceptin receptor expressed in CHO cell membrane incubated for 60 mins by [35S]GTPgammaS binding assay relative to control; assay type: functional, cell membranes
[24] = system: Mus musculus; assay: Antiallodynic activity in albino Swiss CD1 IGS mouse model of streptozocin-induced type1 diabetic neuropathic pain assessed as increase in mechanical threshold for paw withdrawal at 0.008 nmol, it administered on day 10 after STZ injection measured at 180 mins post dose by Von Frey test; assay type: functional, organism-based; method in brief: as §5
[25] = system: Mus musculus; assay: Antiallodynic activity in albino Swiss CD1 IGS mouse model of streptozocin-induced type1 diabetic neuropathic pain assessed as increase in mechanical threshold for paw withdrawal at 0.008 nmol, it administered on day 10 after STZ injection measured at 30 mins post dose by Von Frey test; assay type: functional, organism-based; method in brief: as §5
[26] = system: Mus musculus; assay: Antihyperalgesic activity in albino Swiss CD1 IGS mouse model of streptozocin-induced type1 diabetic neuropathic pain assessed as increase in paw withdrawal latency at 0.008 nmol, it administered on day 10 after STZ injection measured at 180 mins post dose by […]; assay type: functional, organism-based; method in brief: as §5
[27] = target: T1, Nociceptin receptor; assay: Partial agonist activity at human nociceptin receptor expressed in HEK293 cells assessed as inhibition of forskolin-stimulated cAMP production preincubated for 15 mins followed by forskolin addition measured for 90 mins by luciferase reporter gene assay relative to nociceptin; assay type: functional, cell-based; method in brief: as §6

T1 sequence (P41146 whole entry): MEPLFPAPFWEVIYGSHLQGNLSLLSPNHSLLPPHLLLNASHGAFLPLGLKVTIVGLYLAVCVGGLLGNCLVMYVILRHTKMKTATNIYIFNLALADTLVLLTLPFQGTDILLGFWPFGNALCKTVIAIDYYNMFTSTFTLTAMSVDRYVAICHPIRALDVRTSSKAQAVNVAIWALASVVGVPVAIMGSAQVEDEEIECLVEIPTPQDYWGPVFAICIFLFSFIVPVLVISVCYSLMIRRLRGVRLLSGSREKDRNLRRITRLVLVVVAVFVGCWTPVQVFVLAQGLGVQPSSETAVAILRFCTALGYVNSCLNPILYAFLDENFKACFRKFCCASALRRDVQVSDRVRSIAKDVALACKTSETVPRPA

CN1CC[C@]23c4c5ccc(O)c4O[C@H]2[C@@H](O)C=C[C@H]3[C@H]1C5 [MORPHINE]
Activity [1]: Active
MPE [2]: 50%
MPE [3]: 36.5%
MPE [4]: 30.15%
MPE [5]: 63.8%
ED50 [6]: 7 nmol
ED50 [7]: 7.46 nmol
Activity [8]: Dose-dependent effect
Activity [9]: inactive
MPE [10]: 100%
MPE [11]: 50%

Cc1cc(O)cc(C)c1C[C@H](N)C(=O)N[C@H](CCCNC(=N)N)C(=O)N[C@H]1Cc2ccccc2CN(CCC(=O)N[C@@H](CCCNC(=N)N)C(=O)N[C@@H](Cc2ccc(O)cc2)C(=O)N[C@@H](Cc2ccc(O)cc2)C(=O)N[C@@H](CCCNC(=N)N)C(=O)N[C@@H](Cc2c[nH]c3ccccc23)C(=O)N[C@@H](CCCNC(=N)N)C(N)=O)C1=O (H-[Dmt][dR][X1]RYYRWR-NH2)
Activity [12]: inactive
Activity [13]: Non-toxic
Activity [14]: inactive
Ki [15]: 47 nM
ED50 [6]: 0.0009 nmol
ED50 [7]: 0.002 nmol
Activity [16]: Active

Cc1cc(O)cc(C)c1C[C@H](NC(=O)[C@H](Cc1ccc(O)cc1)NC(=O)[C@H](CCCNC(=N)N)NC(=O)CCN1Cc2ccccc2C[C@H](NC(=O)[C@@H](CCCNC(=N)N)NC(=O)[C@@H](N)Cc2c(C)cc(O)cc2C)C1=O)C(=O)N[C@@H](CCCNC(=N)N)C(=O)N[C@@H](Cc1c[nH]c2ccccc12)C(=O)N[C@@H](CCCNC(=N)N)C(N)=O (H-[Dmt][dR][X1]RY[Dmt]RWR-NH2)
Activity [12]: inactive
Activity [13]: Non-toxic
Activity [14]: inactive
ED50 [6]: 0.0009 nmol
ED50 [7]: 0.005 nmol
Activity [16]: Active

CC[C@H](C)[C@H](NC(=O)[C@H](CCCNC(=N)N)NC(=O)[C@H](Cc1ccc(O)cc1)NC(=O)[C@H](Cc1ccc(O)cc1)NC(=O)[C@@H](N)CCCNC(=N)N)C(=O)N[C@@H](CCCCN)C(N)=O
Activity [13]: Non-toxic
Activity [17]: inactive
Activity [18]: inactive
Activity [19]: Active
inhibition [20]: inactive
Activity [21]: inactive

Cc1cc(O)cc(C)c1C[C@H](N)C(=O)N[C@H](CCCNC(=N)N)C(=O)N[C@H]1Cc2ccccc2CN(CCC(=O)N[C@@H](CCCNC(=N)N)C(=O)N[C@@H](Cc2ccc(O)cc2)C(=O)N[C@@H](Cc2ccc(F)cc2)C(=O)N[C@@H](CCCNC(=N)N)C(=O)N[C@@H](Cc2c[nH]c3ccccc23)C(=O)N[C@@H](CCCNC(=N)N)C(N)=O)C1=O (H-[Dmt][dR][X1]RY[Phe(4-F)]RWR-NH2)
Activity [12]: inactive
Activity [14]: inactive
Activity [22]: Toxic
Activity [16]: Active

CC(=O)N[C@@H](CCCNC(=N)N)C(=O)N[C@@H](Cc1ccc(O)cc1)C(=O)N[C@@H](Cc1ccc(F)cc1)C(=O)N[C@@H](CCCNC(=N)N)C(=O)N[C@@H](Cc1c[nH]c2ccccc12)C(=O)N[C@@H](CCCNC(=N)N)C(N)=O (Ac-RY[Phe(4-F)]RWR-NH2)
Activity [23]: 70%

CC[C@H](C)[C@@H](NC(=O)[C@H](CCCNC(=N)N)NC(=O)[C@H](Cc1ccc(O)cc1)NC(=O)[C@H](Cc1ccc(O)cc1)NC(=O)[C@H](CCCNC(=N)N)NC(C)=O)C(=O)N[C@@H](CCCCN)C(N)=O
Activity [24]: inactive
Activity [25]: Active
Activity [26]: inactive
inhibition [27]: 70%
inhibition [20]: inactive
